Reference: ChEMBL document CHEMBL3286105, “Design, synthesis and antifungal activity of novel triazole derivatives containing substituted 1,2,3-triazole-piperdine side chains” (2014)
In brackets after ≈: the same amount, converted by molar mass.

What was measured:
Type in all cases: functional
Candida albicans = assay: Antifungal activity against Candida albicans assessed as growth inhibition after 24 hrs by serial dilution method
Procedure, shortened: (§1)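 Candida strains were ATCC or clinical isolates. Compounds were dissolved in DMSO and serially diluted in growth medium. Plates were incubated at 35 °C and read at 24 h. MIC was the lowest concentration giving turbidity at […]80% inhibition relative to the growth control.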

Cryptococcus neoformans = assay: Antifungal activity against Cryptococcus neoformans assessed as growth inhibition after 72 hrs by serial dilution method
Procedure, shortened: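 Compounds were taken up in DMSO and diluted in growth medium. Incubation was at 35 °C with MIC read at 72 h. MIC was the lowest concentration at which turbidity reached the 80% inhibition cutoff against the untreated growth control.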

Trichophyton rubrum = assay: Antifungal activity against Trichophyton rubrum assessed as growth inhibition by serial dilution method
Procedure, shortened: (§2)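 Compounds were dissolved in DMSO and diluted in growth medium. Incubation was at 28 °C. MIC was the lowest concentration with turbidity at the 80% inhibition threshold relative to the drug-free growth control.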

Aspergillus fumigatus = assay: Antifungal activity against Aspergillus fumigatus assessed as growth inhibition after 7 days by serial dilution method; details: 168 h
Nakaseomyces glabratus = assay: Antifungal activity against Candida glabrata assessed as growth inhibition after 24 hrs by serial dilution method; procedure, shortened: as §1
Candida parapsilosis = assay: Antifungal activity against Candida parapsilosis assessed as growth inhibition after 24 hrs by serial dilution method; details: Lodderomyces parapsilosis; procedure, shortened: as §1
Nannizzia gypsea = assay: Antifungal activity against Microsporum gypseum assessed as growth inhibition by serial dilution method; procedure, shortened: as §2

Structure (SMILES)	MIC80 (Candida albicans) [µg/mL]	MIC80 (Cryptococcus neoformans) [µg/mL]	MIC80 (Trichophyton rubrum) [µg/mL]	MIC80 (Aspergillus fumigatus) [µg/mL]	MIC80 (Nakaseomyces glabratus) [µg/mL]	MIC80 (Candida parapsilosis) [µg/mL]	MIC80 (Nannizzia gypsea) [µg/mL]
CCc1cn(C2CCN(CC(O)(Cn3cncn3)c3ccc(F)cc3F)CC2)nn1 (configuration not stated)	0.125 (≈ 0.299 µM)	1 (≈ 2.4 µM)	1 (≈ 2.4 µM)	64 (≈ 153 µM)	0.5 (≈ 1.2 µM)	1 (≈ 2.4 µM)	8 (≈ 19.2 µM)
CCCc1cn(C2CCN(CC(O)(Cn3cncn3)c3ccc(F)cc3F)CC2)nn1 (configuration not stated)	0.125 (≈ 0.29 µM)	0.5 (≈ 1.16 µM)	1 (≈ 2.32 µM)	16 (≈ 37.1 µM)	0.25 (≈ 0.579 µM)	1 (≈ 2.32 µM)	4 (≈ 9.27 µM)
OC(CN1CCC(n2cc(C3CC3)nn2)CC1)(Cn1cncn1)c1ccc(F)cc1F (configuration not stated)	0.125 (≈ 0.291 µM)	1 (≈ 2.33 µM)	2 (≈ 4.66 µM)	64 (≈ 149 µM)	0.25 (≈ 0.582 µM)	1 (≈ 2.33 µM)	8 (≈ 18.6 µM)
OC(CN1CCC(n2cc(C3CCCC3)nn2)CC1)(Cn1cncn1)c1ccc(F)cc1F (configuration not stated)	0.5 (≈ 1.09 µM)	8 (≈ 17.5 µM)	16 (≈ 35 µM)	> 64	4 (≈ 8.74 µM)	8 (≈ 17.5 µM)	64 (≈ 140 µM)
COCc1cn(C2CCN(CC(O)(Cn3cncn3)c3ccc(F)cc3F)CC2)nn1 (configuration not stated)	0.125 (≈ 0.288 µM)	0.25 (≈ 0.577 µM)	0.5 (≈ 1.15 µM)	16 (≈ 36.9 µM)	0.25 (≈ 0.577 µM)	0.5 (≈ 1.15 µM)	2 (≈ 4.61 µM)
OCc1cn(C2CCN(CC(O)(Cn3cncn3)c3ccc(F)cc3F)CC2)nn1 (configuration not stated)	8 (≈ 19.1 µM)	64 (≈ 153 µM)	> 64	> 64	32 (≈ 76.3 µM)	> 64	> 64
CC(O)c1cn(C2CCN(CC(O)(Cn3cncn3)c3ccc(F)cc3F)CC2)nn1 (configuration not stated)	8 (≈ 18.5 µM)	64 (≈ 148 µM)	> 64	> 64	16 (≈ 36.9 µM)	> 64	> 64
OCCc1cn(C2CCN(CC(O)(Cn3cncn3)c3ccc(F)cc3F)CC2)nn1 (configuration not stated)	4 (≈ 9.23 µM)	> 64	> 64	> 64	16 (≈ 36.9 µM)	> 64	> 64
OCCCc1cn(C2CCN(CC(O)(Cn3cncn3)c3ccc(F)cc3F)CC2)nn1 (configuration not stated)	8 (≈ 17.9 µM)	> 64	> 64	> 64	16 (≈ 35.8 µM)	> 64	> 64
OCCCCc1cn(C2CCN(CC(O)(Cn3cncn3)c3ccc(F)cc3F)CC2)nn1 (configuration not stated)	4 (≈ 8.67 µM)	32 (≈ 69.3 µM)	64 (≈ 139 µM)	> 64	8 (≈ 17.3 µM)	32 (≈ 69.3 µM)	> 64
OC(c1ccccc1)c1cn(C2CCN(CC(O)(Cn3cncn3)c3ccc(F)cc3F)CC2)nn1 (configuration not stated)	2 (≈ 4.04 µM)	32 (≈ 64.6 µM)	32 (≈ 64.6 µM)	16 (≈ 32.3 µM)	8 (≈ 16.1 µM)	8 (≈ 16.1 µM)	> 64
OC(CN1CCC(n2cc(Cc3ccccc3)nn2)CC1)(Cn1cncn1)c1ccc(F)cc1F (configuration not stated)	0.125 (≈ 0.261 µM)	0.5 (≈ 1.04 µM)	1 (≈ 2.09 µM)	32 (≈ 66.7 µM)	1 (≈ 2.09 µM)	1 (≈ 2.09 µM)	4 (≈ 8.34 µM)
COC(=O)CCCc1cn(C2CCN(CC(O)(Cn3cncn3)c3ccc(F)cc3F)CC2)nn1 (configuration not stated)	0.25 (≈ 0.511 µM)	4 (≈ 8.17 µM)	4 (≈ 8.17 µM)	64 (≈ 131 µM)	2 (≈ 4.09 µM)	4 (≈ 8.17 µM)	8 (≈ 16.3 µM)
O=C(O)CCCc1cn(C2CCN(CC(O)(Cn3cncn3)c3ccc(F)cc3F)CC2)nn1 (configuration not stated)	0.5 (≈ 1.05 µM)	4 (≈ 8.41 µM)	4 (≈ 8.41 µM)	> 64	4 (≈ 8.41 µM)	8 (≈ 16.8 µM)	32 (≈ 67.3 µM)
CCOC(=O)c1cn(C2CCN(CC(O)(Cn3cncn3)c3ccc(F)cc3F)CC2)nn1 (configuration not stated)	8 (≈ 17.3 µM)	> 64	> 64	> 64	32 (≈ 69.3 µM)	> 64	> 64
O=C(O)c1cn(C2CCN(CC(O)(Cn3cncn3)c3ccc(F)cc3F)CC2)nn1 (configuration not stated)	4 (≈ 9.23 µM)	16 (≈ 36.9 µM)	> 64	> 64	8 (≈ 18.5 µM)	64 (≈ 148 µM)	> 64
OC(CN1CCC(n2cc(-c3ccccc3)nn2)CC1)(Cn1cncn1)c1ccc(F)cc1F (configuration not stated)	0.125 (≈ 0.269 µM)	0.25 (≈ 0.537 µM)	0.5 (≈ 1.07 µM)	> 64	1 (≈ 2.15 µM)	1 (≈ 2.15 µM)	4 (≈ 8.59 µM)
OC(CN1CCC(n2cc(-c3cccnc3)nn2)CC1)(Cn1cncn1)c1ccc(F)cc1F (configuration not stated)	0.125 (≈ 0.268 µM)	0.125 (≈ 0.268 µM)	4 (≈ 8.57 µM)	64 (≈ 137 µM)	1 (≈ 2.14 µM)	1 (≈ 2.14 µM)	16 (≈ 34.3 µM)
OC(CN1CCC(n2cc(-c3ccc(Br)cc3)nn2)CC1)(Cn1cncn1)c1ccc(F)cc1F (configuration not stated)	0.125 (≈ 0.23 µM)	0.125 (≈ 0.23 µM)	0.25 (≈ 0.459 µM)	> 64	0.5 (≈ 0.918 µM)	1 (≈ 1.84 µM)	2 (≈ 3.67 µM)
CC(=O)c1ccc(-c2cn(C3CCN(CC(O)(Cn4cncn4)c4ccc(F)cc4F)CC3)nn2)cc1 (configuration not stated)	0.0625 (≈ 0.123 µM)	0.125 (≈ 0.246 µM)	1 (≈ 1.97 µM)	64 (≈ 126 µM)	0.5 (≈ 0.985 µM)	0.5 (≈ 0.985 µM)	2 (≈ 3.94 µM)
CN(C)c1ccc(-c2cn(C3CCN(CC(O)(Cn4cncn4)c4ccc(F)cc4F)CC3)nn2)cc1 (configuration not stated)	0.25 (≈ 0.492 µM)	1 (≈ 1.97 µM)	2 (≈ 3.93 µM)	8 (≈ 15.7 µM)	2 (≈ 3.93 µM)	2 (≈ 3.93 µM)	4 (≈ 7.87 µM)
OC(CN1CCC(n2cc(-c3ccc(OC(F)(F)F)cc3)nn2)CC1)(Cn1cncn1)c1ccc(F)cc1F (configuration not stated)	0.0125 (≈ 0.0227 µM)	0.125 (≈ 0.227 µM)	0.5 (≈ 0.91 µM)	8 (≈ 14.6 µM)	0.5 (≈ 0.91 µM)	2 (≈ 3.64 µM)	4 (≈ 7.28 µM)
COc1cccc(-c2cn(C3CCN(CC(O)(Cn4cncn4)c4ccc(F)cc4F)CC3)nn2)c1 (configuration not stated)	0.125 (≈ 0.252 µM)	0.125 (≈ 0.252 µM)	4 (≈ 8.07 µM)	> 64	2 (≈ 4.04 µM)	4 (≈ 8.07 µM)	32 (≈ 64.6 µM)
Cc1ccccc1-c1cn(C2CCN(CC(O)(Cn3cncn3)c3ccc(F)cc3F)CC2)nn1 (configuration not stated)	0.125 (≈ 0.261 µM)	0.25 (≈ 0.521 µM)	0.5 (≈ 1.04 µM)	> 64	0.5 (≈ 1.04 µM)	0.5 (≈ 1.04 µM)	64 (≈ 133 µM)
OC(Cn1cncn1)(Cn1cncn1)c1ccc(F)cc1F [FLUCONAZOLE]	0.25 (≈ 0.816 µM)	1 (≈ 3.27 µM)	8 (≈ 26.1 µM)	> 64	1 (≈ 3.27 µM)	2 (≈ 6.53 µM)	32 (≈ 104 µM)
CCC(C)n1ncn(-c2ccc(N3CCN(c4ccc(OCC5COC(Cn6cncn6)(c6ccc(Cl)cc6Cl)O5)cc4)CC3)cc2)c1=O (configuration not stated) [ITRACONAZOLE]	1 (≈ 1.42 µM)	2 (≈ 2.83 µM)	0.5 (≈ 0.709 µM)	1 (≈ 1.42 µM)	1 (≈ 1.42 µM)	4 (≈ 5.67 µM)	2 (≈ 2.83 µM)
